Test results reported in ChEMBL document CHEMBL1149797, “Synthesis and in vitro antibacterial activities of novel oxazolidinones” (Eur J Med Chem, 2008).
In brackets after ≈: the same amount, converted by molar mass.

Columns and labels:
Format in all cases: functional
Bacillus pumilus = test: Antibacterial activity against Bacillus pumilus ATCC 14884 by broth microdilution technique
Method in brief: (§1)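 Broth microdilution per CLSI (NCCLS) guidelines. Compounds were dissolved in DMSO with water added to give an 80% DMSO stock, then diluted 1:10 to working solutions in water or medium. They were tested at 0.125, 0.25, 0.5, 1, 2, 4, 8 and 16 (two-fold series) against the final inoculum. Each run included sterility controls and vehicle controls (plain medium; 4%, 2%, 1% DMSO). MIC was read as growth inhibition.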

Bacillus cereus = test: Antibacterial activity against Bacillus cereus ATCC 11778 by broth microdilution technique; method in brief: as §1
Streptococcus pyogenes = test: Antibacterial activity against Streptococcus pyogenes ATCC 14289 by broth microdilution technique; method in brief: as §1
[1] = system: Staphylococcus epidermidis; test: Antibacterial activity against Staphylococcus epidermidis ATCC 155 by broth microdilution technique; method in brief: as §1
Enterococcus faecalis [2] = test: Antibacterial activity against Enterococcus faecalis ATCC 35550 by broth microdilution technique; method in brief: as §1
Staphylococcus aureus [3] = test: Antibacterial activity against Staphylococcus aureus ATCC 25923 by broth microdilution technique; method in brief: as §1
Enterococcus faecalis [4] = test: Antibacterial activity against Enterococcus faecalis ATCC 14506 by broth microdilution technique; method in brief: as §1
Enterococcus faecalis [5] = test: Antibacterial activity against multidrug-resistant Enterococcus faecalis ATCC 700802 by broth microdilution technique
Method in brief: (§2)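 Broth microdilution per NCCLS/CLSI. Compounds dissolved in DMSO with water added to give an 80% DMSO stock. Stock diluted 1:10 in 4-8% DMSO in water or medium to make the working solution. Tested at […]. Sterility controls run with each set. Inoculum viability controls included plain medium and 4%, 2% and 1% DMSO vehicle. MIC taken as growth inhibition.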

Enterococcus faecium = test: Antibacterial activity against vancomycin-resistant Enterococcus faecium ATCC 700221 by broth microdilution technique; method in brief: as §2
Staphylococcus aureus [6] = test: Antibacterial activity against Staphylococcus aureus ATCC 29213 by broth microdilution technique; method in brief: as §2
Staphylococcus aureus [7] = test: Antibacterial activity against Staphylococcus aureus ATCC 9144 by broth microdilution technique; method in brief: as §2
Staphylococcus aureus [8] = test: Antibacterial activity against Staphylococcus aureus ATCC 14154 by broth microdilution technique; method in brief: as §2
Staphylococcus aureus [9] = test: Antibacterial activity against methicillin-resistant Staphylococcus aureus ATCC 700699 by broth microdilution technique; method in brief: as §2
Staphylococcus aureus [10] = test: Antibacterial activity against linezolid-resistant Staphylococcus aureus NRS 119 with G 2576T mutation by broth microdilution technique; method in brief: as §2
Staphylococcus aureus [11] = test: Antibacterial activity against linezolid-resistant Staphylococcus aureus NRS 120 with G 2576T mutation by broth microdilution technique; method in brief: as §2
Streptococcus pneumoniae = test: Antibacterial activity against multidrug-resistant Streptococcus pneumoniae ATCC 700904 by broth microdilution technique; method in brief: as §2

Compound	MIC (Bacillus pumilus)	MIC (Bacillus cereus)	MIC (Streptococcus pyogenes)	MIC [1]	MIC (Enterococcus faecalis [2])	MIC (Staphylococcus aureus [3])	MIC (Enterococcus faecalis [4])	MIC (Enterococcus faecalis [5])	MIC (Enterococcus faecium)	MIC (Staphylococcus aureus [6])	MIC (Staphylococcus aureus [7])	MIC (Staphylococcus aureus [8])	MIC (Staphylococcus aureus [9])	MIC (Staphylococcus aureus [10])	MIC (Staphylococcus aureus [11])	MIC (Streptococcus pneumoniae)
CC(=O)NC[C@H]1CN(c2ccc(N3CCN(C(=O)/C=C/c4ccncc4)CC3)c(F)c2)C(=O)O1	1 µg/mL (≈ 2.14 µM)	1 µg/mL (≈ 2.14 µM)	0.5 µg/mL (≈ 1.07 µM)	2 µg/mL (≈ 4.28 µM)	2 µg/mL (≈ 4.28 µM)	4 µg/mL (≈ 8.56 µM)										
CC(=O)NC[C@H]1CN(c2ccc(N3CCN(C(=O)/C=C/c4ccc(C(=O)[O-])o4)CC3)c(F)c2)C(=O)O1.[Na+]	> 16 µg/mL	> 16 µg/mL	> 16 µg/mL	> 16 µg/mL	> 16 µg/mL	> 16 µg/mL										
CC(=O)NC[C@H]1CN(c2ccc(N3CCN(C(=O)CO)CC3)c(F)c2)C(=O)O1 [EPEREZOLID]	1 µg/mL (≈ 2.54 µM)	2 µg/mL (≈ 5.07 µM)	0.5 µg/mL (≈ 1.27 µM)	2 µg/mL (≈ 5.07 µM)	2 µg/mL (≈ 5.07 µM)	2 µg/mL (≈ 5.07 µM)	1 µg/mL (≈ 2.54 µM)	1 µg/mL (≈ 2.54 µM)	1 µg/mL (≈ 2.54 µM)	2 µg/mL (≈ 5.07 µM)	2 µg/mL (≈ 5.07 µM)	1 µg/mL (≈ 2.54 µM)	1 µg/mL (≈ 2.54 µM)	> 16 µg/mL	> 16 µg/mL	0.5 µg/mL (≈ 1.27 µM)
CC(=O)NC[C@H]1CN(c2ccc(N3CCN(C(=O)/C=C/c4ccc(C(=O)O)o4)CC3)c(F)c2)C(=O)O1	> 16 µg/mL	> 16 µg/mL	> 16 µg/mL	> 16 µg/mL	> 16 µg/mL	> 16 µg/mL										
CC(=O)NC[C@H]1CN(c2ccc(N3CCN(C(=O)/C=C/c4cccnc4)CC3)c(F)c2)C(=O)O1	1 µg/mL (≈ 2.14 µM)	1 µg/mL (≈ 2.14 µM)	0.5 µg/mL (≈ 1.07 µM)	0.5 µg/mL (≈ 1.07 µM)	2 µg/mL (≈ 4.28 µM)	1 µg/mL (≈ 2.14 µM)										
CC(=O)NC[C@H]1CN(c2ccc(N3CCN(C(=O)/C=C/c4cccs4)CC3)c(F)c2)C(=O)O1	0.5 µg/mL (≈ 1.06 µM)	0.5 µg/mL (≈ 1.06 µM)	1 µg/mL (≈ 2.12 µM)	0.5 µg/mL (≈ 1.06 µM)	0.5 µg/mL (≈ 1.06 µM)	1 µg/mL (≈ 2.12 µM)										
CC(=O)NC[C@H]1CN(c2ccc(N3CCN(C(=O)/C=C/c4ccc[nH]4)CC3)c(F)c2)C(=O)O1	1 µg/mL (≈ 2.2 µM)	1 µg/mL (≈ 2.2 µM)	1 µg/mL (≈ 2.2 µM)	0.5 µg/mL (≈ 1.1 µM)	1 µg/mL (≈ 2.2 µM)	1 µg/mL (≈ 2.2 µM)										
CC(=O)NC[C@H]1CN(c2ccc(N3CCN(C(=O)/C=C/c4ccc([N+](=O)[O-])o4)CC3)c(F)c2)C(=O)O1	≤ 0.12 µg/mL	≤ 0.12 µg/mL	≤ 0.12 µg/mL	≤ 0.12 µg/mL	0.25 µg/mL (≈ 0.499 µM)	0.12 µg/mL (≈ 0.239 µM)	0.25 µg/mL (≈ 0.499 µM)	0.5 µg/mL (≈ 0.997 µM)	0.12 µg/mL (≈ 0.239 µM)	0.12 µg/mL (≈ 0.239 µM)	0.12 µg/mL (≈ 0.239 µM)	0.12 µg/mL (≈ 0.239 µM)	0.12 µg/mL (≈ 0.239 µM)	2 µg/mL (≈ 3.99 µM)	2 µg/mL (≈ 3.99 µM)	0.25 µg/mL (≈ 0.499 µM)
CC(=O)NC[C@H]1CN(c2ccc(N3CCN(C(=O)/C=C/c4ccco4)CC3)c(F)c2)C(=O)O1	0.5 µg/mL (≈ 1.1 µM)	0.5 µg/mL (≈ 1.1 µM)		1 µg/mL (≈ 2.19 µM)	0.5 µg/mL (≈ 1.1 µM)	0.5 µg/mL (≈ 1.1 µM)										
CC(=O)NC[C@H]1CN(c2ccc(N3CCN(C/C=C/c4ccco4)CC3)c(F)c2)C(=O)O1	2 µg/mL (≈ 4.52 µM)	0.5 µg/mL (≈ 1.13 µM)	0.5 µg/mL (≈ 1.13 µM)	8 µg/mL (≈ 18.1 µM)	2 µg/mL (≈ 4.52 µM)	2 µg/mL (≈ 4.52 µM)										
CC(=O)NC[C@H]1CN(c2ccc(N3CCN(C(=O)/C=C/c4ccc(COC(C)=O)o4)CC3)c(F)c2)C(=O)O1	4 µg/mL (≈ 7.57 µM)	4 µg/mL (≈ 7.57 µM)	2 µg/mL (≈ 3.78 µM)	2 µg/mL (≈ 3.78 µM)	4 µg/mL (≈ 7.57 µM)	2 µg/mL (≈ 3.78 µM)										
CC(=O)NC[C@H]1CN(c2ccc(N3CCN(C(=O)/C=C/c4ccc([N+](=O)[O-])s4)CC3)c(F)c2)C(=O)O1	0.5 µg/mL (≈ 0.966 µM)	1 µg/mL (≈ 1.93 µM)	0.12 µg/mL (≈ 0.232 µM)	≤ 0.12 µg/mL	0.5 µg/mL (≈ 0.966 µM)	0.25 µg/mL (≈ 0.483 µM)	0.25 µg/mL (≈ 0.483 µM)	0.5 µg/mL (≈ 0.966 µM)	0.5 µg/mL (≈ 0.966 µM)	0.25 µg/mL (≈ 0.483 µM)	0.25 µg/mL (≈ 0.483 µM)	0.25 µg/mL (≈ 0.483 µM)	0.25 µg/mL (≈ 0.483 µM)	4 µg/mL (≈ 7.73 µM)	4 µg/mL (≈ 7.73 µM)	≤ 0.125 µg/mL
CC(=O)NC[C@H]1CN(c2ccc(N3CCN(C(=O)/C=C/c4ccc(CO)o4)CC3)c(F)c2)C(=O)O1	4 µg/mL (≈ 8.22 µM)	2 µg/mL (≈ 4.11 µM)	1 µg/mL (≈ 2.06 µM)	1 µg/mL (≈ 2.06 µM)	2 µg/mL (≈ 4.11 µM)	4 µg/mL (≈ 8.22 µM)										
CC(=O)NC[C@H]1CN(c2ccc(N3CCN(C(=O)/C=C/c4ccoc4)CC3)c(F)c2)C(=O)O1	1 µg/mL (≈ 2.19 µM)	1 µg/mL (≈ 2.19 µM)	0.5 µg/mL (≈ 1.1 µM)	0.5 µg/mL (≈ 1.1 µM)	1 µg/mL (≈ 2.19 µM)	1 µg/mL (≈ 2.19 µM)										
CC(=O)NC[C@H]1CN(c2ccc(N3CCN(C/C=C/c4ccc([N+](=O)[O-])o4)CC3)c(F)c2)C(=O)O1	0.25 µg/mL (≈ 0.513 µM)	0.25 µg/mL (≈ 0.513 µM)	0.12 µg/mL (≈ 0.246 µM)	0.5 µg/mL (≈ 1.03 µM)	1 µg/mL (≈ 2.05 µM)	1 µg/mL (≈ 2.05 µM)										
CC(=O)NC[C@H]1CN(c2ccc(N3CCN(C(=O)/C=C/c4ccsc4)CC3)c(F)c2)C(=O)O1	0.5 µg/mL (≈ 1.06 µM)	0.5 µg/mL (≈ 1.06 µM)		1 µg/mL (≈ 2.12 µM)	0.5 µg/mL (≈ 1.06 µM)	0.5 µg/mL (≈ 1.06 µM)										
CC(=O)NC[C@H]1CN(c2ccc(N3CCN(C(=O)/C=C/c4ccc(C=O)o4)CC3)c(F)c2)C(=O)O1	1 µg/mL (≈ 2.06 µM)	2 µg/mL (≈ 4.13 µM)	1 µg/mL (≈ 2.06 µM)	2 µg/mL (≈ 4.13 µM)	2 µg/mL (≈ 4.13 µM)	4 µg/mL (≈ 8.26 µM)										
CC(=O)NC[C@H]1CN(c2ccc(N3CCN(C(=O)/C=C/c4c[nH]c5ccccc45)CC3)c(F)c2)C(=O)O1	0.5 µg/mL (≈ 0.989 µM)	0.25 µg/mL (≈ 0.495 µM)	0.12 µg/mL (≈ 0.237 µM)	1 µg/mL (≈ 1.98 µM)	0.5 µg/mL (≈ 0.989 µM)	2 µg/mL (≈ 3.96 µM)										
CC(=O)NC[C@H]1CN(c2ccc(N3CCN(C(=O)/C=C/c4ccc(C)o4)CC3)c(F)c2)C(=O)O1	1 µg/mL (≈ 2.13 µM)	1 µg/mL (≈ 2.13 µM)	0.5 µg/mL (≈ 1.06 µM)	0.5 µg/mL (≈ 1.06 µM)	1 µg/mL (≈ 2.13 µM)	2 µg/mL (≈ 4.25 µM)										
